# ABCG2 inh: ABCG2 efflux pump inhibitors, primary screen, multiplex with ABCB1, IgMXP3 cells, flow cytometry | Broad substrate specificity ATP-binding cassette transporter ABCG2 (Homo sapiens), Q9UNQ0 | JC-1 efflux | inhibition, % at 6.6 µM | 190,000 tested, 0.1% active | AID 1325, 2008;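 active = inhibition above 80%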;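 note: 0% = DMSO and 100% = nicardipine control wells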
#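 Incubation: cells with compound and JC-1, 10 min at 25 °C, rotating, no wash / Test system: IgMXP3 (ABCG2) plus far-red-tagged CCRF-Adr (ABCB1) cells / Compound dosing: one concentration, 6.6 µM final / Also added: JC-1 fluorescent substrate / Evaluation: efflux inhibition in percent versus controls / Detection: flow cytometry, 530 nm JC-1 signal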
# MEKK2wt PB1 HTS: modulators of MEK5 binding to wildtype MEKK2, primary screen, biochemical, multiplex bead flow cytometry, Alexa488-MEK5; 290,000 tested, 1.1% active; binding response (% of control), % at 10 µM; AID 1531, 2009; Alexa488-MEK5 binding to MEKK2 WT; actives lie on both sides; Mitogen-activated protein kinase kinase kinase 2 (Homo sapiens), Q9Y2U5; in the data active = binding response below about 67% or above about 130%
# WT yeast gro inh: growth inhibition of WT strain, primary screen, mitochondrial fusion inhibitor project, WT and mutant strains, chemical genetic; inhibition, % at 10 µM; mitochondrial fusion phenotypic screen; 190,000 tested, 2.1% active; AID 1362, 2008; in the data active = inhibition above about 58%; tested in S. cerevisiae
# MEKK3 PB1 HTS: modulators of MEKK3-MEK5 PB1 binding, primary screen, biochemical, wildtype MEKK3, multiplex bead flow cytometry, Alexa488-MEK5; AID 1529, 2009; bead-based flow cytometry, Alexa488-MEK5 binding to MEKK3; actives lie on both sides; 0 = blocked by unlabeled MEK5, 100 = vehicle; binding response (% of control), % at 10 µM; 290,000 tested, 1.4% active; Mitogen-activated protein kinase kinase kinase 3 (Homo sapiens), Q99759;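 active = binding response more than 3 SD above or below the average of its plate-row segment, actives on both sides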;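 note: Alexa488 bead fluorescence after subtracting the streptavidin-only scavenger bead signal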
# ABCB1 inh: ABCB1 efflux pump inhibitors, primary screen, cell-based, multiplex, flow cytometry, ABCG2 counter-screen. AID 1326, 2008. 190,000 tested, 0.067% active. CCRF-Adr cells, JC-1 efflux. inhibition, % at 6.6 µM; in the data active = inhibition above about 40%;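 note: 0% = vehicle and 100% = reference inhibitor; higher value means more JC-1 retained so stronger ABCB1 efflux block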
# MEKK2mut PB1 HTS: MEK5 binding signal on mutant MEKK2 PB1, primary screen, biochemical, multiplex bead flow cytometry, Alexa488-MEK5 | Alexa488-MEK5 binding to MEKK2 mutant | AID 1530, 2009 | 290,000 tested, 0.35% active | percent response, % at 10 µM; in the data active = percent response above about 24%, passing the limit was not always enough
# MEKK2wt confirm: modulators of MEK5 binding to wildtype MEKK2, confirmation, biochemical, single concentration, multiplex bead flow cytometry. AID 1892, 2009. Alexa488-MEK5 binding to MEKK2 WT; actives lie on both sides. shares compounds with MEKK3 PB1 HTS. binding response (% of control), % at 10 µM. 5,900 tested, 2.4% active; in the data active = binding response below about 16% or above about 210%; inactive = in between
# MEKK2mut-MEK5: mutant MEKK2 PB1-MEK5 binding signal retest – biochemical, single concentration, multiplex bead flow cytometry, confirmation; Alexa488-MEK5 binding to MEKK2 mutant; AID 1893, 2009; shares compounds with MEKK3 PB1 HTS; percent response, % at 10 µM; 5,900 tested, 2% active; in the data active = percent response mostly above about 71%, no sharp cut-off; inactive = mostly below about 38%;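 note: higher means compound restores mutant binding toward wildtype level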
# MEKK3-MEK5 inh: MEKK3 wild-type PB1 binding to MEK5, inhibitors, confirmation, biochemical, bead multiplex flow cytometry, single concentration, wildtype; binding response (% of control), % at 10 µM; AID 1894, 2009; Alexa488-MEK5 binding to MEKK3; active compounds read low; 5,900 tested, 1.8% active; shares compounds with MEKK3 PB1 HTS;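 active = binding response below 72% of control, or above a set upper limit, though filed actives all read lower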;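 note: 100% = DMSO only wells and 0% = binding blocked by excess unlabeled MEK5; lower values mean stronger disruption of MEK5 binding to MEKK3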
# An asterisk follows results filed as active; . = no result shown; [ ] = another dose, or the depositor's remark. This is a sample that favours compounds with a hit; in the whole collection about 3.5% have one here.
SMILES,ABCG2 inh,MEKK2wt PB1 HTS,WT yeast gro inh,MEKK3 PB1 HTS,ABCB1 inh,MEKK2mut PB1 HTS,MEKK2wt confirm,MEKK2mut-MEK5,MEKK3-MEK5 inh
Cn1c(-c2ccccc2)cnc1N,1,108,15,103,0,3,.,.,.
NCC12CC3CC(C1)CC(c1ccc(Cl)cc1)(C3)C2,8,155*,73*,98,1,26,147,29,102
O=C(COC(=O)/C=C/c1cccs1)NC(=O)Cc1ccccc1,2,112,0,138*,0,-2,101,3,101
COC(=O)C1=C(C)N=C2SC(C#N)=C(N)N2C1c1ccc(OC)cc1 (stereo not drawn),4,.,-20,.,1,.,.,.,.
Nc1ccc(O)c(-c2nc3ccccc3s2)c1,-10,97,8,94,-1,0,.,.,.
CC(=O)Nc1ccc(S(=O)(=O)NCCOc2ccc(Cl)cc2C)cc1,5,101,21,100,1,5,.,.,.
COc1ccc(NC(=O)CSc2ncccc2C(=O)OC(C)C)cc1OC,3,104,-8,100,1,5,.,.,.
CC(C)N(CCNCC(O)COc1ccc(C(C)(C)c2ccccc2)cc1)C(C)C (stereo not drawn),1,172*,56,109,1,29,146,33,105
COc1cccc(Nc2ccc(Nc3cccc(OC)c3)nn2)c1,4,172*,12,113,0,76*,108,2,103
O=C(NNS(=O)(=O)c1ccccc1)c1cccs1,3,104,-1,104,1,18,.,.,.
COc1ccc(C2=NOC(C)(c3nnc(-c4ccc(F)cc4)o3)C2)cc1 (stereo not drawn),.,96,.,81*[inhibitor],.,-2,97,-10,95
Nc1nnn(CC(=O)N/N=C/c2ccncc2)n1,.,120,.,130*,.,25,103,-6,101
O=S1(=O)CC(O)C(Nc2ccc(Cl)cc2)C1 (stereo not drawn),1,67,-19,49*[inhibitor],0,-4,96,-9,97
O=C(c1ccco1)N1N=C(c2cccs2)CC1c1ccccc1O (stereo not drawn),.,95,.,97,.,1,.,.,.
Cc1nn(-c2ccccc2)c(C)c1NC(=O)COC(=O)c1cc([N+](=O)[O-])ccc1NCCO,.,104,.,102,.,2,.,.,.
CCn1cc(C(=O)O)c(=O)c2cc(F)c(N3CCN(C(=S)NC(=O)c4ccc(Br)cc4)CC3)cc21,3,85,-10,59*[inhibitor],0,54*,-1.0*[inhibitor],-2,99
COC(=O)C(=C/C(C)=C/c1cccnc1)C(=O)OC,1,92,-24,105,0,3,.,.,.
O=C(NCCCN1CCOCC1)c1cc2c([nH]c3ccccc32)c(-c2cccc(Br)c2)n1,.,161*,.,112,.,31*,177,36,110
COc1ccc2[nH]c(C)c(-c3csc(N)n3)c2c1,.,118,.,117,.,27*,101,0,101
COc1ccc(CN2CCN(C(=O)C3CCN(S(=O)(=O)c4cccs4)CC3)CC2)c(OC)c1OC,-3,1.0*[inhibitor],-4,1.0*[inhibitor],-2,-47,103,4,102
CS(=O)(=O)N1N=C(c2cccs2)CC1c1ccccc1O (stereo not drawn),0,0.0*[inhibitor],-9,77,0,-7,101,2,101
O=C(Nc1nc2c(F)cc(F)cc2s1)c1ccc([N+](=O)[O-])o1,.,98,.,100,.,-2,.,.,.
O=C(N/N=C/c1c[nH]c2ccccc12)c1cc(-c2ccc(-c3ccccc3)cc2)n[nH]1,-2,78,-4,93,-1,-9,.,.,.
Cc1nn(C(=O)c2cc3sccc3[nH]2)c(C)c1C,6,96,3,101,0,1,.,.,.
CC(c1ccccc1)N1CCn2c(nc3cc(NC(=O)c4cccs4)ccc32)C1 (stereo not drawn),2,35*[inhibitor],5,19*[inhibitor],1,-33,101,7,101
SMILES,ABCG2 inh,MEKK2wt PB1 HTS,WT yeast gro inh,MEKK3 PB1 HTS,ABCB1 inh,MEKK2mut PB1 HTS,MEKK2wt confirm,MEKK2mut-MEK5,MEKK3-MEK5 inh
CCC1(C)OC(=O)N(CCCn2ccnc2C)C1(C)O (stereo not drawn),-1,121,-4,123*,0,9,102,1,97
COc1ccc(-c2csc(NC(=O)c3ccccc3NS(=O)(=O)c3ccc(C)cc3)n2)cc1,3,99,11,101,0,10,.,.,.
C/C(=N\NC(=O)c1ccc(Cl)c(S(=O)(=O)Nc2ccccc2Cl)c1)c1ccncc1,1,106,-6,145*,0,2,99,3,100
Brc1c(CSc2nc3ccccc3s2)nc2ncccn12,22,109,2,99,1,15,.,.,.
Cc1ccc(OCCCCN2CCc3ccccc3C2)c(C)c1,.,139*,.,116,.,18,104,0,99
Cc1ccc(-c2cc(C(=O)Nc3nn[nH]n3)c3ccccc3n2)cc1,0,94,4,95,0,-5,.,.,.
OC(CNCc1ccco1)Cn1c2ccc(Br)cc2c2cc(Br)ccc21 (stereo not drawn),0,216*,-26,111,0,47*,184,41,98
CC(C)(C)NC(=O)NC(=O)CN1CCN(c2cccc(Cl)c2)CC1,.,99,.,100,.,-4,.,.,.
CC(=O)Nc1ccc(/C=N/NC(=S)NC(C)C)cc1,1,108,0,104,0,0,.,.,.
N#C/C(=C\c1ccc(OCc2ccccc2)cc1)C(N)=O,1,114,-13,131*,0,1,93,-2,93
OC(CNCCc1ccccc1)COc1ccc(OCC(O)CNCCc2ccccc2)cc1 (stereo not drawn),.,172*,.,98,.,40,172,39,107
Cn1c(Cc2ccccc2)nnc1SCC(=O)Nc1ccc(N2CCOCC2)cc1,.,104,.,104,.,-4,.,.,.
CN(C)CCN1C(=O)c2oc3ccccc3c(=O)c2C1c1ccc(F)cc1 (stereo not drawn),1,-1.0*[inhibitor],12,2.0*[inhibitor],0,-26,110,14,105
O=C(Cc1ccccc1F)Nc1ccc(S(=O)(=O)Nc2ncccn2)cc1,.,100,.,99,.,4,.,.,.
